Legend:
[1] = Lethal dose in mice determined after intraperitoneal administration.; assay type: toxicity, organism-based; conditions: mouse, in vivo, ip
Summary of the method: (§1)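 Mice dosed ip or po with aqueous solution or suspension in 10% aqueous acacia gum, 10 animals per dose. Mortality recorded over 7 days, with behavioural symptoms observed by the Irwin scheme. LD50 derived from dose–mortality data.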

Mus musculus [2] = assay: Anticonvulsant activity was evaluated by the maximal electroshock test in mice, administered orally; assay type: functional; conditions: po
Summary of the method: (§2)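 Mice, groups of 10; compounds given ip or po as aqueous solutions or suspensions in 10% aqueous acacia gum. Maximal seizures elicited 30-60 min after dosing by 60-Hz alternating current, 25 mA for 0.2 s via corneal electrodes. Absence of tonic-extensor seizure scored as protection. ED50 by Litchfield-Wilcoxon with 95% confidence limits, or estimated graphically.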

Mus musculus [3] = assay: Anticonvulsant activity by the maximal electroshock test in mice by intraperitoneal administration; assay type: functional; conditions: ip; summary of the method: as §2
[4] = Lethal dose determined in mice after oral administration; assay type: toxicity, organism-based; conditions: mouse, in vivo; summary of the method: as §1
[5] = Ionization constant was determined by potentiometric titration at 22 degree C; assay type: physicochemical
Summary of the method: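 Methanolic-aqueous 10⁻³ M solutions of the hydrochloride salts titrated with 0.02 M KOH. Glass-calomel electrode system read on an expanded pH scale. pKa' obtained by the Albert-Serjeant procedure.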

[6] = Partition coefficient (logP); assay type: physicochemical; conditions: octanol/water
Summary of the method: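 Octanol partitioning at room temperature (20 ± 5 °C) with gentle shaking for 6 h, then centrifugation for 15 min at 2000 rpm. Octanol phase quantified by gas chromatography. Amount in the second phase taken as total sample minus the octanol amount.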

Row | Structure (SMILES) | LD50 [1] [mg/kg] | ED50 (Mus musculus [2]) [mg/kg] | ED50 (Mus musculus [3]) [mg/kg] | LD50 [4] [mg/kg] | pKa [5] | logP [6]
1 | CC(Cn1ccnc1)C(=O)c1ccc(-c2ccccc2)cc1 (centres undefined) | 130 | > 26 | 19.5 |  |  | 
2 | CCC1(c2ccccc2)C(=O)NC(=O)NC1=O.Cl [PHENOBARBITAL HYDROCHLORIDE] | 235 | 17.6 | 22.5 | 237 |  | 
3 | O=C(Cn1ccnc1)c1ccc(Cl)cc1Cl | 420 | > 84 | > 84 |  |  | 
4 | O=C(Cn1ccnc1)c1ccccc1Cl | 360 |  |  |  |  | 
5 | Cl.OC(CCn1ccnc1)c1ccc(CCc2ccccc2)cc1 (centres undefined) | 420 | 24.7 | 21 | 560 |  | 
6 | O=C(Cn1ccnc1)c1ccccc1 | 360 |  | > 72 |  | 6.32 | 1.03
7 | CC(C(O)c1ccc(-c2ccccc2)cc1)n1ccnc1.Cl (centres undefined) | 655 | 24.7 | 19.6 | 570 |  | 
8 | Cl.OC(Cn1ccnc1)c1ccccc1 (centres undefined) | 210 |  | > 42 |  | 6.68 | 0.99
9 | O=C(Cn1ccnc1)c1ccccc1-c1ccccc1 | 115 | 17.1 | 13.5 | 360 |  | 
10 | Cl.O=C1NC(=O)C(c2ccccc2)(c2ccccc2)N1 [PHENYTOIN CHLORIDE] |  | 9.7 | 8.5 |  |  | 
11 | CC(C)(C(=O)c1ccc(CCc2ccccc2)cc1)n1ccnc1 | 180 | > 36 | 29.5 |  |  | 
12 | O=C(CCn1ccnc1)c1ccc(CCc2ccccc2)cc1 | > 3000 | 112 | 28.6 | 2100 |  | 
13 | Cl.Oc1ccc(C(O)Cn2ccnc2)cc1 (centres undefined) | 1000 | > 200 | > 200 |  |  | 
14 | O=C(Cn1ccnc1)c1ccc(O)cc1 | 750 | > 150 | > 150 |  |  | 
15 | O=C(Cn1ccnc1)c1ccc(-c2ccccc2)cc1 | 1550 | 78.3 | 61.3 | 2400 |  | 
16 | Nc1ccc(C(=O)Cn2ccnc2)cc1 | 360 | > 72 | > 72 |  |  | 
17 | Cl.Oc1ccc(C(O)Cn2ccnc2)cc1O (centres undefined) | 1150 | > 230 | > 230 |  |  | 
18 | O=C(Cn1ccnc1)c1ccc(O)c(O)c1 | 1000 | > 200 | > 200 |  |  | 
19 | COc1ccc(C(O)Cn2ccnc2)cc1.Cl (centres undefined) | 360 |  | > 72 |  |  | 
20 | CC(C)(C(=O)c1ccc(-c2ccccc2)cc1)n1ccnc1 | > 3000 | 42.9 | 38 | 1870 |  | 
21 | CCC(C)c1ccc(C(=O)Cn2ccnc2)cc1 (centres undefined) | 115 | > 23 | > 23 |  |  | 
22 | CC(C)(C(O)c1ccc(-c2ccccc2)cc1)n1ccnc1.Cl (centres undefined) | 420 | 25.1 | 23.8 | 2400 |  | 
23 | CC(=O)Nc1ccc(C(=O)Cn2ccnc2)cc1 | 1000 | > 200 | > 200 |  |  | 
24 | O=C(Cn1ccnc1)c1cccc(-c2ccccc2)c1 | 210 | 21 | 11.2 | 750 |  | 
25 | CC(C(=O)c1ccc(-c2ccccc2)cc1)n1ccnc1 (centres undefined) | 87.5 | > 18 | 13.4 |  |  | 
26 | CC(C)(C)c1ccc(C(O)Cn2ccnc2)cc1.Cl (centres undefined) | 210 | > 42 | 42 |  |  | 

Row | Structure (SMILES) | LD50 [1] [mg/kg] | ED50 (Mus musculus [2]) [mg/kg] | ED50 (Mus musculus [3]) [mg/kg] | LD50 [4] [mg/kg] | pKa [5] | logP [6]
27 | Cl.OC(CCn1ccnc1)c1ccc(-c2ccccc2)cc1 (centres undefined) | 360 | 53.5 | 44 |  |  | 
28 | Cl.OC(Cn1ccnc1)c1ccccc1-c1ccccc1 (centres undefined) | 155 | 24.5 | 18.8 | 300 |  | 
29 | Cl.Nc1ccc(C(O)Cn2ccnc2)cc1 (centres undefined) | 875 | > 175 | > 175 |  |  | 
30 | O=C(Cn1ccnc1)c1ccc(CCc2ccccc2)cc1 |  | 36.9 | 12.7 |  |  | 
31 | O=C(Cn1ccnc1)c1ccc(Cl)cc1 | 240 | > 48 | > 48 |  |  | 
32 | O=C(Cn1ccnc1)c1ccc(C2CCCCC2)cc1 | > 3000 | 89.9 | 62.2 | 2100 |  | 
33 | O=C(Cn1ccnc1)c1ccc(Oc2ccccc2)cc1 | 100 | > 20 | > 20 |  |  | 
34 | Cl.OC(Cn1ccnc1)c1ccc(-c2ccccc2)cc1 (centres undefined) | 1150 | 31 | 45 | > 30000 |  | 
35 | Cl.OC(Cn1ccnc1)c1ccc(C2CCCCC2)cc1 (centres undefined) | 490 | 59.6 | 53 | 2700 |  | 
36 | Cl.OC(Cn1ccnc1)c1ccc(Oc2ccccc2)cc1 (centres undefined) | 360 | > 48 | 31.1 |  |  | 
37 | Cl.O=[N+]([O-])c1ccc(C(O)Cn2ccnc2)cc1 (centres undefined) | 490 | 98 | 98 |  |  | 
38 | CC(C(=O)c1ccc(CCc2ccccc2)cc1)n1ccnc1 (centres undefined) | 115 | > 23 | > 23 |  |  | 
39 | OC(Cn1ccnc1)c1ccc(Cl)cc1Cl (centres undefined) | 300 | 39.7 | 39.7 |  |  | 
40 | CC(Cn1ccnc1)C(O)c1ccc(-c2ccccc2)cc1.Cl (centres undefined) | 210 | 32.3 | 25.7 |  |  | 
41 | CC(C)(C(O)c1ccc(CCc2ccccc2)cc1)n1ccnc1.Cl (centres undefined) | 240 | > 48 | 22.4 |  |  | 
42 | Cl.OC(Cn1ccnc1)c1ccc(CCc2ccccc2)cc1 (centres undefined) | 270 | 10.2 | 5.3 | 434 |  | 
43 | O=C(Cn1ccnc1)c1ccc([N+](=O)[O-])cc1 | 360 | > 72 | > 72 |  |  | 
44 | COc1ccc(C(=O)Cn2ccnc2)cc1 | 270 |  | > 54 |  |  | 
45 | Cl.OC(Cn1ccnc1)c1cccc(-c2ccccc2)c1 (centres undefined) | 180 | 25 | 15.8 |  |  | 
46 | OC(Cn1ccnc1)c1ccc(Cl)cc1 (centres undefined) | 270 | > 54 | 31 |  |  | 
47 | CC(C(O)c1ccc(CCc2ccccc2)cc1)n1ccnc1.Cl (centres undefined) | 180 | 36 | 15 |  |  | 
48 | O=C(CCn1ccnc1)c1ccc(-c2ccccc2)cc1 |  | 40.5 | 35.1 | 1150 |  | 
49 | CS(=O)(=O)Nc1ccc(C(=O)Cn2ccnc2)cc1 | > 3000 | > 300 | > 300 | > 3000 |  | 
50 | CC(C)(C)c1ccc(C(=O)Cn2ccnc2)cc1 | 100 | > 20 | > 20 |  |  | 
51 | CCC(C)c1ccc(C(O)Cn2ccnc2)cc1.Cl (centres undefined) | 210 | 31.2 | 28.5 |  |  | 
